Laboratory results reported in article PMC3652433 (MedChemComm, 2013).

What was measured:
hMOR = hMOR (Homo sapiens, UniProt P35372); format: cell-based; details: hMOR-CHO cells with Gqi5; data not shown
CCR5 [1] = molecular target: CCR5 (Homo sapiens, UniProt P51681); test: Ca2+ flux assay in Gqi5 transfected CCR5-MOLT-4 cells; format: cell-based; details: for Potency decrease in RANTES induced Ca2+ flux inhibition compared to maraviroc: relative to maraviroc
HIV-1SF162 = format: cell-based; details: human astrocytes
Outline: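 Human astrocytes infected with R5 HIV-1SF162; infection assessed by a luciferase-based read-out of relative Tat protein expression at 18 h post-infection. Dose–response was run per compound first. Fixed levels: test compound 100 nM, CCR5 antagonist reference 100 nM, opioid antagonist reference 1.5 μM. Values are […] ± SEM of three independent experiments; statistics vs uninfected control cells.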

astroglial cells = test: Viability of astroglial cells, dual fluorescence labeling with AOPI; format: cell-based, human; details: 100 nM, data not shown
CCR5 [2] = molecular target: CCR5 (Macaca mulatta, UniProt P61813); test: CCR5 competitive radioligand binding assay; set-up: species or system rhesus macaque; details: relative to maraviroc
[3] = 100 nM, R5 HIV-1SF162, 18 h post-infection

CCR5 (Homo sapiens, UniProt P51681), sequence (P51681 whole entry): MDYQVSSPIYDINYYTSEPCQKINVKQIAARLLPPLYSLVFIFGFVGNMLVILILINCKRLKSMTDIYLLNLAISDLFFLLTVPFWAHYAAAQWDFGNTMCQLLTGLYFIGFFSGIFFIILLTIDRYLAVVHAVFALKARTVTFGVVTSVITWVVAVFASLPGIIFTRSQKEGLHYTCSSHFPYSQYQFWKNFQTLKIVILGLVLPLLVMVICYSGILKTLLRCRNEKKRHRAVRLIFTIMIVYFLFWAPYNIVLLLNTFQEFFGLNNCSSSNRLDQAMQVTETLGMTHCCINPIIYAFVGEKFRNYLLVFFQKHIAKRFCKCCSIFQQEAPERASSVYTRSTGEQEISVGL
hMOR, sequence (P35372 whole entry): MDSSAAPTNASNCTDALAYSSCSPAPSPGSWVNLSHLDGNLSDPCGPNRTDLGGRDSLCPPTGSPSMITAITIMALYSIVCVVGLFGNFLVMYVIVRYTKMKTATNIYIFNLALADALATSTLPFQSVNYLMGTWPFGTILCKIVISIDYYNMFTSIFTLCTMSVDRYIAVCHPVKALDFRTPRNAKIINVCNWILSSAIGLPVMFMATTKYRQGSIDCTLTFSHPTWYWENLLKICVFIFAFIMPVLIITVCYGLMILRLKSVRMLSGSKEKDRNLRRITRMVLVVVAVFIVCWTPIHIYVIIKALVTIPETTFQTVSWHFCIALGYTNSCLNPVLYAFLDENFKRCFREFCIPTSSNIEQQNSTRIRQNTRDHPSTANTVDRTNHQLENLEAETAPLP

| Molecule | MOR agonism in Ca2+ mobilization assay (hMOR) | Potency decrease in RANTES induced Ca2+ flux inhibition compared to maraviroc (CCR5 [1]) | Effect on viral entry / Tat expression (HIV-1SF162; [3]) | other results |
| --- | --- | --- | --- | --- |
| Cc1nnc(C(C)C)n1C1CC2CCC(C1)N2CC[C@H](NC(=O)C1CCC(F)(F)CC1)c1ccc(NC(=O)COCC(=O)NCCCCCCCNC(=O)COCC(=O)N[C@@H]2CC[C@@]3(O)[C@H]4Cc5ccc(O)c6c5[C@@]3(CCN4CC3CC3)[C@H]2O6)cc1 (some centres unmarked) [compound 1] | No agonism was observed | approximately 60 fold | significantly effective in inhibiting viral entry | CCR5 agonism in Ca2+ assay (CCR5 [1]; CCR5-MOLT-4 cells with Gqi5, data not shown): no CCR5 agonism was detected; Decrease in Tat expression compared to maraviroc alone (HIV-1SF162; 100 nM, vs maraviroc 100 nM): at least a two-fold decrease in Tat expression; Effect on viability of astroglial cells (astroglial cells): did not affect the viability of astroglial cells |
| CNC(=O)COCC(=O)NCCCCCCCNC(=O)COCC(=O)N[C@@H]1CC[C@@]2(O)[C@H]3Cc4ccc(O)c5c4[C@@]2(CCN3CC2CC2)[C@H]1O5 [compound 2] | No agonism was observed |  |  |  |
| CNC(=O)COCC(=O)NCCCCCCCNC(=O)COCC(=O)Nc1ccc([C@H](CCN2C3CCC2CC(n2c(C)nnc2C(C)C)C3)NC(=O)C2CCC(F)(F)CC2)cc1 (some centres unmarked) [compound 3] |  | ~300 fold |  |  |
| Cc1nnc(C(C)C)n1C1CC2CCC(C1)N2CC[C@H](NC(=O)C1CCC(F)(F)CC1)c1ccc(N)cc1 (some centres unmarked) [compound 4] |  |  |  | Decrease in CCR5 binding affinity compared to maraviroc (CCR5 [2]): approximately 65 fold |
| O=C1CC[C@@]2(O)[C@H]3Cc4ccc(O)c5c4[C@@]2(CCN3CC2CC2)[C@H]1O5 [naltrexone, reference compound] |  |  |  | Effect on Tat production (HIV-1SF162; 1.5 μM, R5 HIV-1SF162, 18 h post-infection): did not show significant effect on Tat production |
| maraviroc [reference compound] |  |  | considerably inhibited viral entry |  |
